# Assay outcomes: PubChem, The Scripps Research Institute Molecular Screening Center
# An excerpt weighted towards active compounds, which were near 2.3% of everything screened.
# OXTR ag: activates the human oxytocin receptor. 320,000 compounds, 0.32% hits. AID 2435. activation, % at 3 µM. P30559. CHO-OTR cells, Fluo-8 calcium fluorescence; normalized: DMSO 0%, oxytocin 100%;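 active = activation above the mean of all tested compounds plus 3 SD, cutoff set per screening run, cut at about 20% in these data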;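 also: peak over basal fluorescence ratio from a 100 s FLIPR kinetic read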
# TAAR1 agonist: agonists of human TAAR1; Q96RJ0; CHO RD-HGA16 TAAR1, Fluo-8 calcium fluorescence; vehicle wells 0%, saturating PEA agonist 100%; activation, % at 3 µM; 360,000 compounds, 0.99% hits; AID 624467;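 active = activation above the mean activation of all test compounds in the run plus 3 SD, cut at about 38% in these data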
#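 Signal – calcium-sensitive Fluo-8 signal, excitation 470-495, emission 515-575 nm · System – RD-HGA16 (CHO) cells co-expressing Gα16 and hTAAR1 · Incubation – 17-24 h seeding, 75 min 37 °C dye, 30 min RT · Compound dosing – 3 µM single concentration · Repeats – no replicates (n 1)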
# OXTR potentiator: potentiates the human oxytocin receptor response; P30559; CHO-OTR cells, Fluo-8 calcium fluorescence, potentiator mode; 0% = oxytocin EC15, 100% = EC100; activation, % at 3 µM; 320,000 compounds, 0.061% hits; AID 2445;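 active = activation above that plate's cutoff, the mean activation of tested compounds plus 3 SD, cut at about 6.6% in these data, passing the limit was not always enough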;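 also: 100% uses oxytocin at 75 nM as the full agonist control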
#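 Material: CHO-OTR cells, human receptor; compound dosing: single dose, 3.0 µM nominal final compound concentration; schedule: 6 min compound pre-incubation at room temperature, 100 s kinetic read; measured by: kinetic Fluo-8 calcium fluorescence; read-out basis: % activation vs EC15 and EC100 oxytocin; controls: EC15 oxytocin alone as 0%, 75 nM oxytocin as 100%; replicates: singlicate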
# TAAR1 antagonist: antagonists of human TAAR1 | CHO RD-HGA16 TAAR1, Fluo-8 calcium fluorescence, antagonist | inhibition, % at 3 µM | 360,000 compounds, 1.5% hits | AID 624466;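 active = inhibition above a per-plate cutoff, the mean inhibition of test compounds on that plate plus 3 SD, cut at about 49% in these data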;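 also: 0% = DMSO plus EC80 beta-PEA response and 100% = DMSO alone without agonist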
#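 Test system – hTAAR1-expressing CHO RD-HGA16 cells, Gα16-coupled · Also added – β-PEA at EC80 concentration, post-compound challenge · Compound – 3 µM, single point · Incubation – dye loading 75 min at 37 °C, then 30 min room temperature · Measured by – Fluo-8 intracellular calcium dye fluorescence, real-time kinetic reads · Benchmarks – vehicle and agonist controls · Replicates – singlicate, one well per test compound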
# V1aR counter: V1a receptor agonism, counter-screen for OXTR agonists; activation, % at 3 µM; P37288; CHO-V1R cells, Fluo-8 calcium fluorescence, agonist mode; 0% DMSO, 100% 3 nM vasopressin; 320,000 compounds, 0.25% hits;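 active = activation above the mean activation of all tested compounds plus 3 SD, per screening run, cut at about 20% in these data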;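 also: signal is peak over basal fluorescence ratio across a 100 second FLIPR read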
# Target sequence (P37288 whole entry, looked up): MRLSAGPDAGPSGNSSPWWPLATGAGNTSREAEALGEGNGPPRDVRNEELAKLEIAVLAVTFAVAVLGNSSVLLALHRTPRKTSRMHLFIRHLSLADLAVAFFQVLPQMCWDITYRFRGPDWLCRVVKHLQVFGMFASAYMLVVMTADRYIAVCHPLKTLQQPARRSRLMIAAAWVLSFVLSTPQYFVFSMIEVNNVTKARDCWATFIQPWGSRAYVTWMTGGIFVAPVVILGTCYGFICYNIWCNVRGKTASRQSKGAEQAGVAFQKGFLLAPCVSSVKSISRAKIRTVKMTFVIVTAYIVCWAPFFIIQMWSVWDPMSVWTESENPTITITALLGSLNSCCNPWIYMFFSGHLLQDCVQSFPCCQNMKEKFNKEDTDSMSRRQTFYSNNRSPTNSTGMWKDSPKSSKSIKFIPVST
# Numbers without * were called inactive; . = no result shown; + = active, no number.
SMILES,OXTR ag,TAAR1 agonist,OXTR potentiator,TAAR1 antagonist,V1aR counter
CCNc1ccccc(-c2ccc3ccccc3n2)c1=O,0,-1,3,23,2
O=C(O)C1=NN(c2ccccc2)C(=O)C1,1,1,-1,-13,0
O=C(N/N=C/c1ccccc1O)c1cc[n+]([O-])cc1,0,15,-3,11,1
Cc1ccc2cccnc2c1NC(=S)NC(=O)c1ccccc1,-1,1,-3,19,1
Cc1cc(C)n2nc(SC(C)C(=O)N(C)C3CCCCC3)nc2n1 (centres undefined),1,1,-4,-17,1
Cc1cccc(C(=O)NNC(=O)c2ccc(-c3ccccc3)cc2)c1,0,3,-3,3,1
CC(=O)N1CCN(S(=O)(=O)c2cccc(C(=O)OCC(=O)Nc3c(Cl)cccc3C(F)(F)F)c2)CC1,.,14,.,-12,.
O=C(C1CCCN(c2ncnc3c2nc2n3CCCCC2)C1)N1CCCCC1 (centres undefined),-1,-2,-2,-3,0
CCOC(=O)c1ccccc1OCc1cc(/C=N/NC(=O)c2cccnc2)ccc1OC,-3,17,-5,81*,1
CN(C)CCSc1nc(-c2ccccc2)nc2c1COC(C)(C)C2,2,13,-5,-5,0
NNC(=O)CNC(c1ccccc1)c1cc(Br)ccc1NC(=O)c1cccc(Cl)c1 (centres undefined),-1,5,-4,21,1
CCC(C)c1nc2c(c(N3CCC3=O)c1-c1ccccc1)CCCC2 (centres undefined),3,11,-9,2,-1
COc1cccc(CN2CCC2(C)C(=O)Nc2cnc3ccccc3c2)c1F (centres undefined),.,2,.,53*,.
COc1ccc(CN(C(=O)CSc2nnc(-c3c[nH]c4ccccc34)o2)c2ccc(F)cc2)cc1OC,2,26,-15,82*,2
COc1ccc(-c2cc(NC(C)=O)c3ncc(-c4ccccc4)n3c2)cc1OC,.,6,.,17,.
C=C1C(=O)CC2=C1[C@](Cc1ccc(F)cc1)(C(=O)OC)N(C(=O)c1ccccc1)C2,.,1,.,-2,.
Cc1cnc(NC(=O)Nc2ccc(Cl)cc2)s1,4,40*,-13,21,5
Cn1nc(N)c2c(-c3ccc(Cl)cc3)c(C#N)c(N)nc21,1,0,-4,-1,1
Cc1nc2cccc(C(=O)Oc3ccc([N+](=O)[O-])cc3)c2o1,1,-1,-18,-19,1
O=C(NCCCN1CCCC1=O)c1cc(-c2ccc(F)cc2)nc2ccccc12,-1,10,-6,33,0
C=CC[C@@H](CC(=O)N(CCO)Cc1ccccc1)C(=O)N[C@@H](COC(=O)[C@@H](CC=C)CC(=O)OC(C)(C)C)Cc1c[nH]c2ccccc12,-2,14,-8,55*,0
COc1ccc(C(=O)NN2C(=O)C3C4C=CC(O4)C3C2=O)cc1 (centres undefined),0,6,-15,3,1
CCOC(=O)c1sc2nc(CSc3ccccc3)nc(N3CCCN(C)CC3)c2c1C,17,38*,-8,-13,7
Cc1nn(-c2cccc(Cl)c2)nc1C(=O)Nc1cccc(C(=O)NC2CC2)c1,-1,6,-8,46,1
C=CCNC(=O)/C(C#N)=C/c1ccccc1OCc1ccc(C(=O)OC)cc1,-1,5,-8,49*,0
SMILES,OXTR ag,TAAR1 agonist,OXTR potentiator,TAAR1 antagonist,V1aR counter
CCCCNc1c(-c2ccc(-c3ccc(OC)cc3)c(OC)c2)nc2ccccn12,-2,7,-9,72*,0
CCCCCc1cc(=O)oc2c(C(CCN3CCCC(C)C3)c3ccc(OC)cc3)c(OC)cc(OC)c12 (centres undefined),8,40*,-10,6,12
CN(C)c1nc(OCCOC(=O)c2ccccc2)nc(N(C)C)n1,7,39*,0,11,4
CNC(=O)c1ccc(NC(=O)c2ccc3c(=O)n4c(nc3c2)CCC4)cc1,0,13,2,53*,0
COc1ccc(CNCCNC(=O)c2nonc2N)cc1OC,2,15,3,1,1
CCCn1c(=O)c(C(=O)Nc2ncccc2C)c(O)c2ccccc21,30*,40*,-9,0,28*
Cc1ccc2c(c1)nnn2C1CCN(S(=O)(=O)c2cccc(S(=O)(=O)N(C)C)c2)CC1,9,19,-24,56*,11
COc1ccc(S(=O)(=O)CC(=O)c2cc3cc(Br)ccc3oc2=O)cc1,1,42*,-11,43,1
CC(C)C(=O)Nc1ccc(N2CCOCC2)c(S(=O)(=O)Nc2ccccc2Cl)c1,1,25,-6,53*,1
O=C(Nc1ccc2c(c1)OCCO2)Nc1ccc2c(c1)OCO2,0,1,-2,3,2
CC(=O)Oc1ccc2c(c1)Oc1cc(OC(C)=O)ccc1C21OC(=O)c2ccccc21,938*,.,-9,.,+
COc1ccc(NC(=O)C[C@H]2C(=O)N(CCc3ccccc3)C[C@@H]2c2ccc(OC)cc2)cc1,.,21,.,6,.
N#Cc1ccc(NCC(=O)Nc2ccc(S(=O)(=O)N3CCCCC3)cc2)cc1,7,39*,-5,21,11
O=C(Nc1ccccc1)Nc1ccc2nnsc2c1,13,30,-18,3,15
Cc1ccc(-c2cc(-c3nnc(SCC(=O)N(C)CCC#N)n3N)c3ccccc3n2)cc1,-2,6,-17,2,-2
CCc1noc(C)c1C(=O)OCC(=O)Nc1nc(-c2ccc(F)c(F)c2)cs1,3,13,-10,69*,8
O=C1OC2(c3ccccc31)c1cc(I)c(O)c(I)c1Oc1c2cc(I)c(O)c1I,670*,.,-26,.,659*
O=C(CCC(=O)N1CCOCC1)NCCc1ccccc1,0,39*,0,63*,0
O=C(Cn1nc(C(=O)O)c2ccccc2c1=O)NC12CC3CC(CC(C3)C1)C2,1,10,-13,-11,0
Cc1c(CN2CCC(CO)(CCOc3ccccc3)CC2)[nH]c2c(Cl)cccc12,13,41*,-17,26,8
CCOC(=O)c1c(C)n(CC(COC(C)=O)OC(C)=O)c2ccc(OC(C)=O)cc12 (centres undefined),0,9,1,-9,0
O=C(CCC(=O)Nc1ccccc1)NNC(=O)c1cccs1,0,39*,3,6,0
Nc1cccc(N2C(=O)c3cccc4c(N)ccc(c34)C2=O)c1,28*,25,-12,20,47*
CCC(c1nnnn1-c1ccc2c(c1)OCCO2)N1CCN(c2ccccn2)CC1 (centres undefined),.,2,.,11,.
COc1ccc(/C=C/C(=O)NC(=S)Nc2ccc(N3CCN(C(C)=O)CC3)cc2)cc1,0,5,-5,-46,2
